Test results as given in ChEMBL document CHEMBL2157880, “Synthesis, antimycobacterial and antibacterial activity of ciprofloxacin derivatives containing a N-substituted benzyl moiety” (2012).
≈ marks a conversion by molar mass, not a printed value.

System: Escherichia coli
Experiment: Antibacterial activity against Escherichia coli 10-1 after 18 to 24 hrs by NCCLS method
Format: functional
Method in brief: (§1)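 Standard NCCLS (M100-S11) MIC testing against Gram-positive and Gram-negative strains. Plates were incubated at 35 °C for 18–24 h. The MIC was read as the lowest concentration giving complete inhibition of visible bacterial growth.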

Row | SMILES | MIC [µg/mL]
1 | COc1cc(CN2CCN(c3cc4c(cc3F)c(=O)c(C(=O)O)cn4C3CC3)CC2)cc(OC)c1OC | > 128

System: Staphylococcus epidermidis
Experiment: Antibacterial activity against methicillin-sensitive Staphylococcus epidermidis 10-11 after 18 to 24 hrs by NCCLS method
Format: functional
Method in brief: as §1

Row | SMILES | MIC [µg/mL]
2 | COc1cc(CN2CCN(c3cc4c(cc3F)c(=O)c(C(=O)O)cn4C3CC3)CC2)cc(OC)c1OC | 0.5 (≈ 0.977 µM)

System: Escherichia coli
Experiment: Antibacterial activity against extended spectrum beta-lactamases producing Escherichia coli 10-2 after 18 to 24 hrs by NCCLS method
Format: functional
Method in brief: as §1

Row | SMILES | MIC [µg/mL]
3 | COc1cc(CN2CCN(c3cc4c(cc3F)c(=O)c(C(=O)O)cn4C3CC3)CC2)cc(OC)c1OC | > 128

System: Enterococcus faecalis
Experiment: Antibacterial activity against Enterococcus faecalis 10-5 after 18 to 24 hrs by NCCLS method
Format: functional
Method in brief: as §1

Row | SMILES | MIC [µg/mL]
4 | COc1cc(CN2CCN(c3cc4c(cc3F)c(=O)c(C(=O)O)cn4C3CC3)CC2)cc(OC)c1OC | 8 (≈ 15.6 µM)

System: Staphylococcus aureus
Experiment: Antibacterial activity against Staphylococcus aureus ATCC 2592 after 18 to 24 hrs by NCCLS method
Format: functional
Method in brief: as §1

Row | SMILES | MIC [µg/mL]
5 | COc1cc(CN2CCN(c3cc4c(cc3F)c(=O)c(C(=O)O)cn4C3CC3)CC2)cc(OC)c1OC | 0.25 (≈ 0.489 µM)

System: Pseudomonas aeruginosa
Experiment: Antibacterial activity against Pseudomonas aeruginosa 10-20 after 18 to 24 hrs by NCCLS method
Format: functional
Method in brief: as §1

Row | SMILES | MIC [µg/mL]
6 | COc1cc(CN2CCN(c3cc4c(cc3F)c(=O)c(C(=O)O)cn4C3CC3)CC2)cc(OC)c1OC | 64 (≈ 125 µM)

System: Staphylococcus aureus
Experiment: Antibacterial activity against methicillin-sensitive Staphylococcus aureus 10-14 after 18 to 24 hrs by NCCLS method
Format: functional
Method in brief: as §1

Row | SMILES | MIC [µg/mL]
7 | COc1cc(CN2CCN(c3cc4c(cc3F)c(=O)c(C(=O)O)cn4C3CC3)CC2)cc(OC)c1OC | 0.25 (≈ 0.489 µM)

System: Klebsiella pneumoniae
Experiment: Antibacterial activity against Klebsiella pneumoniae 10-2 after 18 to 24 hrs by NCCLS method
Format: functional
Method in brief: as §1

Row | SMILES | MIC [µg/mL]
8 | COc1cc(CN2CCN(c3cc4c(cc3F)c(=O)c(C(=O)O)cn4C3CC3)CC2)cc(OC)c1OC | > 128

System: Enterococcus faecalis
Experiment: Antibacterial activity against Enterococcus faecalis 10-6 after 18 to 24 hrs by NCCLS method
Format: functional
Method in brief: as §1

Row | SMILES | MIC [µg/mL]
9 | COc1cc(CN2CCN(c3cc4c(cc3F)c(=O)c(C(=O)O)cn4C3CC3)CC2)cc(OC)c1OC | 64 (≈ 125 µM)

System: Pseudomonas aeruginosa
Experiment: Antibacterial activity against Pseudomonas aeruginosa 10-12 after 18 to 24 hrs by NCCLS method
Format: functional
Method in brief: as §1

Row | SMILES | MIC [µg/mL]
10 | COc1cc(CN2CCN(c3cc4c(cc3F)c(=O)c(C(=O)O)cn4C3CC3)CC2)cc(OC)c1OC | 32 (≈ 62.6 µM)

System: Klebsiella pneumoniae
Experiment: Antibacterial activity against Klebsiella pneumoniae 10-4 after 18 to 24 hrs by NCCLS method
Format: functional
Method in brief: as §1

Row | SMILES | MIC [µg/mL]
11 | COc1cc(CN2CCN(c3cc4c(cc3F)c(=O)c(C(=O)O)cn4C3CC3)CC2)cc(OC)c1OC | > 128

System: Staphylococcus epidermidis
Experiment: Antibacterial activity against methicillin-resistant Staphylococcus epidermidis 10-10 after 18 to 24 hrs by NCCLS method
Format: functional
Method in brief: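 Incubated at 35 °C for 18–24 h under NCCLS (M100-S11) standards. MIC was read as the lowest concentration giving complete inhibition of visible bacterial growth.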

Row | SMILES | MIC [µg/mL]
12 | COc1cc(CN2CCN(c3cc4c(cc3F)c(=O)c(C(=O)O)cn4C3CC3)CC2)cc(OC)c1OC | 32 (≈ 62.6 µM)

System: Escherichia coli
Experiment: Antibacterial activity against Escherichia coli ATCC 25922 after 18 to 24 hrs by NCCLS method
Format: functional
Method in brief: as §1

Row | SMILES | MIC [µg/mL]
13 | COc1cc(CN2CCN(c3cc4c(cc3F)c(=O)c(C(=O)O)cn4C3CC3)CC2)cc(OC)c1OC | 1 (≈ 1.95 µM)

System: Escherichia coli
Experiment: Antibacterial activity against extended spectrum beta-lactamases producing Escherichia coli 10-4 after 18 to 24 hrs by NCCLS method
Format: functional
Method in brief: as §1

Row | SMILES | MIC [µg/mL]
14 | COc1cc(CN2CCN(c3cc4c(cc3F)c(=O)c(C(=O)O)cn4C3CC3)CC2)cc(OC)c1OC | > 128

System: Escherichia coli
Experiment: Antibacterial activity against Escherichia coli 10-2 after 18 to 24 hrs by NCCLS method
Format: functional
Method in brief: as §1

Row | SMILES | MIC [µg/mL]
15 | COc1cc(CN2CCN(c3cc4c(cc3F)c(=O)c(C(=O)O)cn4C3CC3)CC2)cc(OC)c1OC | 32 (≈ 62.6 µM)

System: Staphylococcus aureus
Experiment: Antibacterial activity against methicillin-sensitive Staphylococcus aureus 10-13 after 18 to 24 hrs by NCCLS method
Format: functional
Method in brief: as §1

Row | SMILES | MIC [µg/mL]
16 | COc1cc(CN2CCN(c3cc4c(cc3F)c(=O)c(C(=O)O)cn4C3CC3)CC2)cc(OC)c1OC | 0.5 (≈ 0.977 µM)

System: Klebsiella pneumoniae
Experiment: Antibacterial activity against extended spectrum beta-lactamases producing Klebsiella pneumoniae 10-3 after 18 to 24 hrs by NCCLS method
Format: functional
Method in brief: as §1

Row | SMILES | MIC [µg/mL]
17 | COc1cc(CN2CCN(c3cc4c(cc3F)c(=O)c(C(=O)O)cn4C3CC3)CC2)cc(OC)c1OC | > 128

System: Staphylococcus aureus
Experiment: Antibacterial activity against methicillin-sensitive Staphylococcus aureus 10-11 after 18 to 24 hrs by NCCLS method
Format: functional
Method in brief: as §1

Row | SMILES | MIC [µg/mL]
18 | COc1cc(CN2CCN(c3cc4c(cc3F)c(=O)c(C(=O)O)cn4C3CC3)CC2)cc(OC)c1OC | 0.25 (≈ 0.489 µM)

System: Pseudomonas aeruginosa
Experiment: Antibacterial activity against Pseudomonas aeruginosa 10-5 after 18 to 24 hrs by NCCLS method
Format: functional
Method in brief: as §1

Row | SMILES | MIC [µg/mL]
19 | COc1cc(CN2CCN(c3cc4c(cc3F)c(=O)c(C(=O)O)cn4C3CC3)CC2)cc(OC)c1OC | 32 (≈ 62.6 µM)
